Reference: ChEMBL document CHEMBL1156845, “Spirocyclic ureas: orally bioavailable 11 beta-HSD1 inhibitors identified by computer-aided drug design” (Bioorg Med Chem Lett, 2010)

Tests used:
[1] = biological target: T1, 11-beta-hydroxysteroid dehydrogenase 1 (Homo sapiens, UniProt P28845); assay: Inhibition of human recombinant 11beta-HSD1 expressed in CHO cells assessed as conversion of [3H]cortisone to [3H]cortisol by SPA; format: cell-based
[2] = biological target: T1, 11-beta-hydroxysteroid dehydrogenase 1; assay: Inhibition of 11beta-HSD1 in human adipocytes assessed as conversion of [3H]cortisone to [3H]cortisol after 2 hrs by SPA; format: cell-based
[3] = biological target: T2, 11-beta-hydroxysteroid dehydrogenase type 2 (Homo sapiens, UniProt P80365); assay: Inhibition of 11beta-HSD2
T2 sequence (P80365 whole entry): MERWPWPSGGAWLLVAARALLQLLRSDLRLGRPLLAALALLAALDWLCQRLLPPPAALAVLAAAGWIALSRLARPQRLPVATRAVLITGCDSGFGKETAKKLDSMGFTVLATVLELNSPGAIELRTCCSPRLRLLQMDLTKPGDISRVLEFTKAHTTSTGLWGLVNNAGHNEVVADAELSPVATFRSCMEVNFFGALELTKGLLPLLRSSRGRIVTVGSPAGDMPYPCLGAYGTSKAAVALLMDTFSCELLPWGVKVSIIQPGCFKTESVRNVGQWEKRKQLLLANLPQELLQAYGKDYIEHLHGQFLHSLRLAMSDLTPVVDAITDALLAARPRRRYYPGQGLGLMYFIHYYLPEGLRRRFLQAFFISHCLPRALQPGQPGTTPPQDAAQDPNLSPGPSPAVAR

[4] = Half life in rat at 9.68 mg/kg, po and 1.9 mg/kg, iv; format: ADME, organism-based; details: in vivo
Method in brief: (§1)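 PK after oral and IV dosing, with compounds given as sodium salts. Rat and mouse received 9.68 mg/kg PO and 1.9 mg/kg IV; cynomolgus monkey received 2 mg/kg PO and 1 mg/kg IV. AUC(inf) and t1/2 are the oral parameters, clearance is from the IV arm, and %F is oral bioavailability.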

[5] = AUC (infinity) in rat at 9.68 mg/kg, po and 1.9 mg/kg, iv; format: ADME, organism-based; details: plasma; method in brief: as §1
[6] = Oral bioavailability in rat at 9.68 mg/kg; format: ADME, organism-based; details: in vivo; method in brief: as §1
[7] = Clearance in rat at 1.9 mg/kg, iv; format: ADME, organism-based; parameters: dose 1.9 mg/kg, route intravenous; details: in vivo; method in brief: as §1
Cynomolgus monkey = assay: Inhibition of 11beta-HSD1 in cynomolgus monkey assessed as reduction of plasma cortisol concentration at 10 mg/kg, po administered 2 hrs before cortisone 21-acetate challenge measured every 30 mins for 6 hrs; format: functional, Macaca fascicularis; parameters: scale not given: the % may be the effect or the level left
Method in brief: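 Cynomolgus monkeys (n = 5, crossover, 7-day washout) were given dexamethasone at t = −8 h to suppress endogenous cortisol. Vehicle or compound (10 mg/kg PO) followed at t = 0, then cortisone 21-acetate challenge (25 mg PO) at t = 2 h. Blood was sampled every 30 min for 6 h to measure plasma cortisol.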

[8] = Drug level in mouse liver at 30 mg/kg, po after 4 hrs by LC-MS/MS analysis; format: ADME, organism-based; parameters: dose 30 mg/kg, route oral; details: read-out: Drug uptake
Method in brief: (§2)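 Mice (n = 3) were dosed PO at 30 mg/kg as a suspension in 0.5% methocellulose in PBS. Plasma, liver and adipose were harvested at 4 h and snap frozen. Thawed tissue was homogenized in 0.05 M BES, pH 7, and extracted into acetonitrile. Levels were measured by LC–MS/MS against standard curves made separately in each tissue matrix.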

[9] = Drug level in mouse plasma at 30 mg/kg, po after 4 hrs by LC-MS/MS analysis; format: ADME, organism-based; parameters: dose 30 mg/kg, route oral; method in brief: as §2
[10] = Drug level in mouse adipose at 30 mg/kg, po after 4 hrs by LC-MS/MS analysis; format: ADME, organism-based; parameters: dose 30 mg/kg, route oral; details: adipose tissue, read-out: Drug uptake; method in brief: as §2
[11] = Half life in cynomolgus monkey at 2 mg/kg, po and 1 mg/kg, iv; format: ADME, organism-based, Macaca fascicularis; details: in vivo; method in brief: as §1
[12] = Half life in human liver microsomes; format: ADME, Microsome
[13] = AUC (infinity) in cynomolgus monkey at 2 mg/kg, po and 1 mg/kg, iv; format: ADME, organism-based, Macaca fascicularis; details: plasma; method in brief: as §1
Cytochrome P450 2D6 = Cytochrome P450 2D6 (Homo sapiens, UniProt P10635); assay: Inhibition of CYP2D6; format: ADME
Chain of Cytochrome P450 2D6 (P10635 whole entry): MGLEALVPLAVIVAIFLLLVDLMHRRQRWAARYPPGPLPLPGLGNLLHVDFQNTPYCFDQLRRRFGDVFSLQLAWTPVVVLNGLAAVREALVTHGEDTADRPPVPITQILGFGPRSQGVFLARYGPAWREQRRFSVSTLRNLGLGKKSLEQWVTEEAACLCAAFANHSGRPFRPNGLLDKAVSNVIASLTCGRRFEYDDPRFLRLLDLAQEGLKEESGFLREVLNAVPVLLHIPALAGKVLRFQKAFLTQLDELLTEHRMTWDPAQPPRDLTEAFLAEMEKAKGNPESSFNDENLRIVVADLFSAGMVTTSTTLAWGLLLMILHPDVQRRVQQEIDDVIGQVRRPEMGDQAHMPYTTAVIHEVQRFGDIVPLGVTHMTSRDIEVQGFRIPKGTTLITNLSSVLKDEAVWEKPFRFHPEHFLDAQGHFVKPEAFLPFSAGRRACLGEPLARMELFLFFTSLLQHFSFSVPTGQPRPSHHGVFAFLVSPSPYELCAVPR

[14] = Oral bioavailability in cynomolgus monkey at 2 mg/kg; format: ADME, organism-based, Macaca fascicularis; details: in vivo; method in brief: as §1
[15] = Clearance in cynomolgus monkey at 1 mg/kg, iv; format: ADME, organism-based, Macaca fascicularis; parameters: dose 1 mg/kg, route intravenous; details: in vivo; method in brief: as §1
[16] = AUC (infinity) in mouse at 9.68 mg/kg, po and 1.9 mg/kg, iv; format: ADME, organism-based; details: plasma; method in brief: as §1
Cytochrome P450 2C9 = Cytochrome P450 2C9 (Homo sapiens, UniProt P11712); assay: Inhibition of CYP2C9; format: ADME
Chain of Cytochrome P450 2C9 (P11712 whole entry): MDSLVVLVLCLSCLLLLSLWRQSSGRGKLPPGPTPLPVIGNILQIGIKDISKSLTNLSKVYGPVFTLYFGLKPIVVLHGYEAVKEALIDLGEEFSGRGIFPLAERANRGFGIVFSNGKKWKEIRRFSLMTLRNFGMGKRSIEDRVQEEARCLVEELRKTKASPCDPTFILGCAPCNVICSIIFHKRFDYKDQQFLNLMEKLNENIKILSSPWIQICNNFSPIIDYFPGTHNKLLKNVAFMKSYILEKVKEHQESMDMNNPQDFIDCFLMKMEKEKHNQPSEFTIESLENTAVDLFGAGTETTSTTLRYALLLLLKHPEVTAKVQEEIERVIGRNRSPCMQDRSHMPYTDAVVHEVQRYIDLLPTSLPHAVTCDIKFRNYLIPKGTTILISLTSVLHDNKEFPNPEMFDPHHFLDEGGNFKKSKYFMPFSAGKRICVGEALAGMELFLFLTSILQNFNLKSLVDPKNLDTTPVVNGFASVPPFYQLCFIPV

Cytochrome P450 3A4 = Cytochrome P450 3A4 (Homo sapiens, UniProt P08684); assay: Inhibition of CYP3A4; format: ADME
Chain of Cytochrome P450 3A4 (P08684 whole entry): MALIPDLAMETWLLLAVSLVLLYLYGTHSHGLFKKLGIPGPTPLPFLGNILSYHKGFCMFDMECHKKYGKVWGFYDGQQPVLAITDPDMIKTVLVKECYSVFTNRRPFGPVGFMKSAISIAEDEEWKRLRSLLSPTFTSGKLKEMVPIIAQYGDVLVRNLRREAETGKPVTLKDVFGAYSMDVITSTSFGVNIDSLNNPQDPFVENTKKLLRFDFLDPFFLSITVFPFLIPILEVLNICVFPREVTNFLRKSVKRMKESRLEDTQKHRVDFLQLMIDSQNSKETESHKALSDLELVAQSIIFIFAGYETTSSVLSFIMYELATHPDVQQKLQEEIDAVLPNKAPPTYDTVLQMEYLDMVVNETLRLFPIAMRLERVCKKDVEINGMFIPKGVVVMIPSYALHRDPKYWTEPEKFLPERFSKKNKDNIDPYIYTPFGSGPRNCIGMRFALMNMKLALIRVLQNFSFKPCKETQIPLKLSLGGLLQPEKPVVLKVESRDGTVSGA

[17] = Clearance in mouse at 1.9 mg/kg, iv; format: ADME, organism-based; parameters: dose 1.9 mg/kg, route intravenous; details: in vivo; method in brief: as §1
[18] = Half life in mouse at 9.68 mg/kg, po and 1.9 mg/kg, iv; format: ADME, organism-based; details: in vivo; method in brief: as §1
[19] = Oral bioavailability in mouse at 9.68 mg/kg; format: ADME, organism-based; details: in vivo; method in brief: as §1

T1 sequence (P28845 whole entry): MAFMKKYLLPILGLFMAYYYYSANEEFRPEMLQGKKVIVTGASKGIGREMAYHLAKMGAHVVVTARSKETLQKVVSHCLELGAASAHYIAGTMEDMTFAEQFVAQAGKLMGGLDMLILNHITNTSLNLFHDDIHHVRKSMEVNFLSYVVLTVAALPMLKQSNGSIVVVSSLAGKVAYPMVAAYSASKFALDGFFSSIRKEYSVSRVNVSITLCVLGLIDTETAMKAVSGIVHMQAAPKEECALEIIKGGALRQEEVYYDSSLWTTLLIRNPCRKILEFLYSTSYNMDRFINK

Row | Structure (SMILES) | IC50 [1] [nM] | IC50 [2] [nM] | IC50 [3] [µM] | further results
1 | O=C(NC1C2CC3CC(C2)CC1C3)N1CCC2(CCc3ccccc32)CC1 (stereo not drawn) | 0.8 | 2.7 | – | –
2 | Cc1ccc2c(c1)C1(CCN(C(=O)NC3C4CC5CC(C4)CC3C5)CC1)CC2CC(=O)O (stereo not drawn) | 8.9 | 22.5 | > 10 | –
3 | O=C(O)CC1CC2(CCN(C(=O)NC3C4CC5CC(C4)CC3C5)CC2)c2ccccc21 (stereo not drawn) | – | – | – | half-life [4]: 172 min; AUC(0-inf) [5]: 3530 ng·h/mL; bioavailability [6]: 94%; clearance [7]: 47.1 mL/min/kg
4 | O=C(O)C1CC2(CCN(C(=O)NC3C4CC5CC(C4)CC3C5)CC2)c2ccccc21 (stereo not drawn) | 68.6 | > 200 | – | –
5 | CS(=O)(=O)NC(=O)CC1CC2(CCN(C(=O)NC3C4CC5CC(C4)CC3C5)CC2)c2c(Br)cccc21 (stereo not drawn) | 2 | 22.3 | > 10 | –
6 | NC(=O)CC1CC2(CCN(C(=O)NC3C4CC5CC(C4)CC3C5)CC2)c2c(Br)cccc21 (stereo not drawn) | 0.5 | 0.9 | – | –
7 | O=C(O)C[C@H]1CC2(CCN(C(=O)NC3C4CC5CC(C4)CC3C5)CC2)c2c(Br)cccc21 (stereo partly drawn) | 1.1 | 2.5 | > 10 | Activity (Cynomolgus monkey): 80%; concentration at 4 h [8]: 7070 ng/mL; concentration at 4 h [9]: 393 ng/mL; concentration at 4 h [10]: 127 ng/mL
8 | O=C(O)CC1CC2(CCN(C(=O)NC3C4CC5CC(C4)CC3C5)CC2)c2cc(Cl)ccc21 (stereo not drawn) | 3.4 | 30.2 | > 10 | –
9 | O=C(O)CC1CC2(CCN(C(=O)NC3C4CC5CC(C4)CC3C5)CC2)c2c(Cl)cccc21 (stereo not drawn) | 2.2 | 10.7 | > 10 | –
10 | O=C(O)CC1CC2(CCN(C(=O)NC3C4CC5CC(C4)CC3C5)CC2)c2c(Br)cccc21 (stereo not drawn) | 1.6 | 5.3 | > 10 | half-life [11]: 362 min; half-life [12]: > 60 min; AUC(0-inf) [13]: 743 ng·h/mL; IC50 (Cytochrome P450 2D6): > 15 µM; half-life [4]: 208 min; bioavailability [14]: 31%; concentration at 4 h [8]: 5130 ng/mL; AUC(0-inf) [5]: 5400 ng·h/mL; clearance [15]: 13.8 mL/min/kg; concentration at 4 h [9]: 442 ng/mL; bioavailability [6]: 90%; clearance [7]: 26.6 mL/min/kg; AUC(0-inf) [16]: 1720 ng·h/mL; concentration at 4 h [10]: 77 ng/mL; IC50 (Cytochrome P450 2C9): > 15 µM; IC50 (Cytochrome P450 3A4): > 15 µM; clearance [17]: 28.1 mL/min/kg; half-life [18]: 370 min; bioavailability [19]: 29%
11 | Cc1cccc2c1C1(CCN(C(=O)NC3C4CC5CC(C4)CC3C5)CC1)CC2CC(=O)O (stereo not drawn) | 7.6 | 18.3 | > 10 | –
12 | O=C(O)CC1CC2(CCN(C(=O)NC3C4CC5CC(C4)CC3C5)CC2)c2ccc(Cl)cc21 (stereo not drawn) | 3.4 | 23.2 | > 10 | –
13 | O=C(NC1C2CC3CC(C2)CC1C3)N1CCC2(CC1)CC(CCO)c1cccc(Br)c12 (stereo not drawn) | 1.7 | 18 | 9 | –
14 | O=C(O)C[C@@H]1CC2(CCN(C(=O)NC3C4CC5CC(C4)CC3C5)CC2)c2c(Br)cccc21 (single isomer, unassigned) | 2 | 7.5 | > 10 | –
